From article PMC11410293 (Journal of hepatology, 2022)

Legend:
PDX283 tumors [1] = assay: pharmacodynamics in PDX283 tumors; type: in vivo, NOD/SCID mice; conditions: CA3-treated mice, qRT-PCR
PDX283 tumors [2] = assay: PDX283 xenograft tumor growth; type: in vivo, NOD/SCID mice; conditions: 1 mg/kg/mouse intraperitoneal 3 times per week for 3 weeks
Outline: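 Female NOD/SCID mice aged 6–8 weeks carried flank implants of the human CCA tumor. Dosing began once tumors were palpable (>25 mm³). Tumor growth was followed.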

[3] = test system: CCA patient-derived xenografts; conditions: cited from earlier work
cells from PDX283 = assay: viability of cells isolated from PDX283 tumor, in vitro; type: cell-based, human; conditions: concentrations up to 16 μM
HuCCT-1 reporter cells = assay: luminescent reporter of TEAD-dependent transcription; type: cell-based

## O=S(=O)(c1ccc2c(c1)C(=NO)c1cc(S(=O)(=O)N3CCCCC3)ccc1-2)N1CCCCC1 [CA3]
PDX283 tumors [1]
  YAP target gene expression in tumors: Inhibition
PDX283 tumors [2]
  growth of PDX283 tumors: significantly decreased

## Cc1nc(Nc2ncc(C(=O)Nc3c(C)cccc3Cl)s2)cc(N2CCN(CCO)CC2)n1 [dasatinib]
[3]
  in vivo growth of CCA patient-derived xenografts: inhibited

## CCN1C(=O)N(c2c(F)c(OC)cc(OC)c2F)Cc2cnc3[nH]c(CN4CCOCC4)cc3c21 [pemigatinib]
Cells from PDX283
  sensitivity of PDX283 cells: resistance

## Verteporfin
HuCCT-1 reporter cells
  global TEAD-dependent transcription: decreased
